Usually IC50 stands for the concentration at which inhibition is half-maximal.

Here are results for one molecule from ChEMBL document CHEMBL4732146, “Nitric oxide-donating and reactive oxygen species-responsive prochelators based on 8-hydroxyquinoline as anticancer agents” (Eur J Med Chem, 2021).

Activity calls are given as the source filed them. The rule behind the calls is not given here.

Data set [1] is described as follows: Metal chelating activity assessed as compound-Cu2+ complex stoichiometry ratio of […] after 1 hr by Job's plot analysis.
The nature of data set [2]: Cytotoxicity against human RWPE2 cells assessed as reduction in cell viability measured after 48 hrs by MTT assay. Type of data set: cell-based. The conditions noted are these: RWPE2, 48 h. The essentials: (§1)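 Cells seeded 6 × 10⁴ per well, cultured 24 h at 37 °C under 5% CO₂, then exposed to compound for 48 h, with or without 50 µM CuCl₂ or FeCl₃ co-incubation. MTT added for 4 h at 37 °C, formazan dissolved in DMSO, A490 read. IC50 reported as mean (SD), n = 3.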

Data set [3] relates to SW1990. Nature of the data set: Induction of apoptosis in human SW1990 cells assessed as decrease in Bcl-2 expression at 8 to 12 uM measured after 24 hrs by Western blot analysis. The conditions noted are these: dose 8-12 µM. Type of data set: functional, cell-based. The essentials:
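SW1990 cells seeded 5 × 10⁵ per well and grown 24 h at 37 °C, then treated 24 h. Lysates quantified by BCA, resolved by SDS-PAGE and transferred to nitrocellulose. Blocked in 5% milk, probed overnight at 4 °C for cleaved caspase-3, cleaved caspase-9, Bax and Bcl-2, then HRP secondary 2 h. ECL detection.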
In general terms: Immunoblotting shows a protein as a band on a membrane.

The test system of data set [4] is SW1990. Nature of the data set: Cytotoxicity against human SW1990 cells assessed as reduction in cell viability at 10 to 20 uM measured after 48 hrs in presence of NO scavenger Carboxyl-PTIO by MTT assay. The format is functional, cell-based. The conditions noted are these: dose 10-20 µM. The procedure, abridged: (§2)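 SW1990 cells pretreated 1 h at 37 °C with 20 mM NAC or 50 µM carboxy-PTIO, then treated 48 h with compound at 10 or 20 µM. Percent cell death by MTT (A490). Mean ± SD, n = 3.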
(In general: Tetrazolium assays rely on reduction of a dye to a coloured formazan, in cell work by metabolically active cells.)

For data set [5], the system named is SW1990. Nature of the data set: Induction of apoptosis in human SW1990 cells at 8 to 12 uM measured after 24 hrs by Annexin V-FITC/propidium iodide staining based flow cytometry. Type of data set: functional, cell-based. The conditions noted are these: dose 8-12 µM. The essentials: (§3)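 SW1990 cells seeded 5 × 10⁵ per well and grown 24 h, then treated 24 h at 8 or 12 µM. Optional 1 h pretreatment with 20 mM NAC or 50 µM carboxyl-PTIO before 12 µM treatment. Cells stained with annexin V-FITC 15 min and PI 5 min at room temperature in the dark, then analysed by flow cytometry. Mean ± SD, n = 3.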
On the technique in general: In flow cytometry, cells or beads pass a laser one at a time.

Data set [6] can be described thus: Prodrug activation in tBuO at 100 uM measured after 1 hr by RP-HPLC analysis. The essentials:
(§4)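 Compound (100 µM) incubated at 37 °C for 1 h with one of: ROS species (1 mM), NO solution (1 mM), GSH (200 µM), CuCl₂ (10 µM) or FeCl₃ (10 µM). Percent decomposed was determined by RP-HPLC (ODS column, 0.1% TFA water/methanol gradient, 1 mL/min, 256 nm).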

Data set [7] relates to SW1990. Nature of the data set: Induction of apoptosis in human SW1990 cells at 12 uM measured after 24 hrs in presence of NO scavenger Carboxyl-PTIO by Annexin V-FITC/propidium iodide staining based flow cytometry. The format is functional, cell-based. The procedure, abridged:
as §3

The test system of data set [8] is SW1990. Nature of the data set: Cytotoxicity against human SW1990 cells assessed as reduction in cell viability measured after 48 hrs in presence of CuCl2 by MTT assay. Type of data set: functional, cell-based. Particulars: SW1990, 48 h. The essentials: as §1
Data set [9] in a line: Prodrug activation in NO at 100 uM measured after 1 hr by RP-HPLC analysis. The procedure, abridged: as §4
In data set [10] the test system is SW1990. Nature of the data set: Cell cycle arrest in human SW1990 cells assessed as increase in accumulation at G1-phase at 12 uM measured after 24 hrs by propidium iodide staining based flow cytometry. The format is functional. The essentials: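 SW1990 cells seeded 5 × 10⁵ per well, grown 24 h, then treated 24 h. Washed in ice-cold PBS, fixed ≥24 h in ice-cold 70% alcohol, RNase A treated, PI-stained 30 min at 4 °C in the dark. DNA content read by flow cytometry to give cycle distribution. Mean ± SD, n = 3.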

Data set [11] deals with SW1990. Nature of the data set: Cytotoxicity against human SW1990 cells assessed as reduction in cell viability measured after 48 hrs in presence of 10 to 50 uM Cu2+ by MTT assay. The format is functional, cell-based. Particulars: dose 10-50 µM.
The nature of data set [12]: Cytotoxicity against human H6C7 cells assessed as reduction in cell viability measured after 48 hrs by MTT assay. The format is cell-based. Particulars: H6C7, 48 h. The essentials: as §1
Data set [13] has as its system PANC-1. Nature of the data set: Cytotoxicity against human PANC-1 cells assessed as reduction in cell viability measured after 48 hrs in presence of FeCl3 by MTT assay. The conditions noted are these: PANC-1, 48 h. Type of data set: functional, cell-based. The essentials:
as §1

The test system of data set [14] is SW1990. Nature of the data set: Induction of apoptosis in human SW1990 cells at 12 uM measured after 24 hrs in presence of ROS quencher NAC by Annexin V-FITC/propidium iodide staining based flow cytometry. The format is functional, cell-based. The procedure, abridged:
as §3

Data set [15] is described as follows: Metal chelating activity assessed as compound-Cu2+ complex formation by measuring intracellular HO level in human SW1990 cells at 10 uM measured after 1 hr in presence of CuCl2 and HO radical scavenger tempol by HO probe based confocal laser scanning microscopic analysis. Type of data set: cell-based. The procedure, abridged: (§5)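 SW1990 cells at 80% confluence were loaded with 20 µM HO· probe at 37 °C for 30 min and rinsed. They then received 50 µM CuCl₂, followed by 10 µM compound for 1 h. For the scavenger arm, 1 mM tempol was given for 30 min before CuCl₂. CLSM imaging at λex 570 / λem 650 nm gave mean intensity; n = 3.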

Data set [16] in a line: Stability of compound in pH 7.4 PBS buffer assessed as parent compound remaining measured after 24 hrs by RP-HPLC analysis. Type of data set: physicochemical. Particulars: read-out: Stabilty. The essentials:
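Compound (1 µM) stirred at 37 °C either in PBS (pH 5.0, 7.4 or 10.0) containing 5% DMSO or in DMEM with 10% FBS. Aliquots were analysed by RP-HPLC (0.1% TFA water/methanol gradient, 256 nm) for remaining intact compound, up to 24 h.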

The nature of data set [17]: Stability of compound in presence of Fe3+ at 100 uM measured after 1 hr by RP-HPLC analysis. The format is physicochemical. The procedure, abridged: as §4
The subject of data set [18] is SW1990. Nature of the data set: Cytotoxicity against human SW1990 cells assessed as reduction in cell viability at 10 to 20 uM measured after 48 hrs in presence of ROS quencher NAC by MTT assay. The format is functional, cell-based. The conditions noted are these: dose 10-20 µM. The essentials: as §2
Data set [19] concerns SW1990. Nature of the data set: Antitumor activity against human SW1990 cells xenografted in Balb/c nude mouse assessed as tumor size at 20 mg/kg, iv administered every 3 days measured after 21 days (reference value: 1.23 +/- 0.25 cm3). The conditions noted are these: time 21 day. Type of data set: functional. The procedure, abridged: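 Male BALB/c nude mice, 3–5 weeks old, given 1 × 10⁷ SW1990 cells subcutaneously; when tumors reached about 65 mm³, randomised to groups of eight. Saline vehicle control, dosing intravenously every three days. Tumor size monitored every two days for three weeks; tumors dissected at sacrifice on day 21, volume = d² × D/2 (d smallest, D largest diameter). Mean ± SD.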

The nature of data set [20]: Stability of compound in presence of GSH at 100 uM measured after 1 hr by RP-HPLC analysis. Type of data set: physicochemical. The essentials:
as §4

The nature of data set [21]: Metal chelating activity assessed as compound-Cu2+ complex formation by measuring intracellular HO level in human SW1990 cells at 10 uM measured after 1 hr in presence of CuCl2 by HO probe based confocal laser scanning microscopic analysis. Type of data set: cell-based. The essentials: as §5
Data set [22] is described as follows: Prodrug activation in peroxynitrite ONOO- assessed as drug decomposition at 100 uM measured after 1 hr by RP-HPLC analysis. The essentials: as §4

`O=C(NCCCOc1no[n+]([O-])c1S(=O)(=O)c1ccccc1)c1ccc2cccc(OCc3ccc(B(O)O)cc3)c2n1`: the Ratio in [1] came out at 0.64. In addition, the IC50 is 35.6 µM in data set [2], 1.2 µM in data set [8], over 50 µM in data set [12] and 17.6 µM in data set [13]. In addition, the outcome in data set [3], in data set [5], in data set [10] and in data set [21] was Active. The outcome in data set [4], in data set [7], in [14], in [15] and in data set [18] was inactive. Moreover, the Drug metabolism entry in data set [6] and in data set [9] was “Metabolite_Notdetected” throughout. Besides, the figures for the Activity result in [11] and in data set [19] were “Dose-dependent effect” and 0.47 cm3, respectively. The remaining at 24 h in data set [16] is over 80%. Besides, the Stabilty result in data set [17] and in data set [20] was “Stable” in each case. The Drug degradation in [22] turned out to be 20.8%.
